Experimental data published in ChEMBL document CHEMBL4513216, “Probing the Open Global Health Chemical Diversity Library for Multistage-Active Starting Points for Next-Generation Antimalarials” (ACS Infect Dis, 2020).

experiment: Toxicity liver stage against HepG2, at 10uM; assay type: cell-based; design: test concentration 10 uM, cell line HepG2-A16-CD81EGFP; settings: human, HepG2-A16-CD81EGFP cells; read-out: INHIBITION
Outline: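 Uninfected HepG2-A16-CD81EGFP cells, 3 × 10^3 per well, 1536-well, plated on prespotted compound at 10 μM final, parasite-free screening media added to match infected plates; puromycin 10 μM positive, DMSO 0.5% negative; run in parallel with 48 h PbLuc assay at 37 °C, 5% CO2; viability by CellTiter-Glo luminescence, normalized to controls.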

Structure (SMILES) | cytotoxicity at 10 µM [%]
CS(=O)(=O)N1C[C@@H]2COC[C@@H](CC(=O)N3CCCCO3)[C@@H]2C1 | 10.6
CNC(=O)CCNC(=O)CCc1c(C)nc2cc(O)nn2c1C | -2.7
CCOC(=O)N1CCN(c2nc(NC3CC3)c3ccccc3n2)CC1 | -0.529
Cc1nnc(N2CCCC(C(=O)c3cccc(Cl)c3)C2)o1 (stereo not drawn) | 6.14
Cc1ncsc1C(=O)N1CCCN(Cc2cscn2)CC1 | -9.67
Cc1noc(C)c1CNC(C)c1ccc(S(=O)(=O)N(C)C)cc1 (stereo not drawn) | 2.47
Cc1ccc(NC(=O)N(C)Cc2cnn(C)c2)c(C)c1 | -10.7
COCC1CN(C(=O)Cc2cccs2)Cc2nnn(C)c21 (stereo not drawn) | 4.99
COc1ccccc1-c1nnc2n1N=C(N)C(C#N)S2 (stereo not drawn) | 1.5
Cc1cnc(N2CCC3(CC(=O)N(Cc4csc(C)n4)C3)C2)nc1 (stereo not drawn) | -0.211
c1cncc(C2CC3(CCN(c4cnccn4)CC3)c3ccccc32)c1 (stereo not drawn) | 11.2
CCCn1ccnc1CN1CCCC1c1ccccn1 (stereo not drawn) | -7.25
O=C(Nc1ccc(N2CCCCC2)cn1)C1CCCN1C(=O)C1CC1 (stereo not drawn) | -6.35
Cc1cc(C)n2c(CCCNS(=O)(=O)c3ccc(F)cc3)nnc2n1 | 2.38
Cc1cnc(N2CCC3(CC2)CC3CNC(=O)N(C)C)nc1 (stereo not drawn) | 8.82
Cc1ccc(C(CNCc2nccn2C)N2CCOCC2)s1 (stereo not drawn) | -1.76
COc1nc2c(cc1C(=O)NC(C)Cc1cnccn1)CCC2 (stereo not drawn) | -135
CCc1nonc1NC(=O)C(C)Oc1ccccc1F (stereo not drawn) | 12
Cc1ncc2c(n1)CN(Cc1cn3ccsc3n1)CC2 | -9.06
CCn1c(C)nc2cc(NC(=O)CC3CCCCO3)ccc21 (stereo not drawn) | 5.36
CCc1ncncc1C(=O)NCCNS(=O)(=O)c1ccc(C)cc1 | -5.95
Cc1ccsc1[C@@H]1CCN(C(=O)Cn2cc3ccccc3n2)C[C@H]1O | -1.96
CC1CCCN(C(=O)c2ccn(COc3ccccc3)n2)C1 (stereo not drawn) | 9.43

Structure (SMILES) | cytotoxicity at 10 µM [%]
CCc1nnc2n1CCN(CC(O)c1ccc3c(c1)OCCO3)C2 (stereo not drawn) | -7.3
COc1ccc(SC(C)C(=O)N2CCC(O)CC2)cc1 (stereo not drawn) | 0.887
Cc1cc(C)c2c(NCCC3(O)CCCC3)ncnc2n1 | -4.44
CCOCC1CN(C(=O)c2ccncc2)Cc2nn(C)cc21 (stereo not drawn) | -5.82
Cc1cc(N)nc(SC2CCN(c3ccccc3F)C2=O)n1 (stereo not drawn) | -9.51
CCCc1noc(CCC(=O)N2CCCC2c2ccncc2)n1 (stereo not drawn) | -2.42
CN1CCN(C)C2(CCN(Cc3ccc(C4CCCO4)s3)CC2)C1 (stereo not drawn) | -11.7
CCS(=O)(=O)N1CCc2ccc(NC(=O)Nc3cccc(C)c3)cc21 | 42.3
Cn1cccc1C(=O)N1CCCN(CCCc2ccccc2)CC1 | -16.4
CS(=O)(=O)N1CCCC1c1ccnc2nccn12 (stereo not drawn) | -2.62
Cc1c[nH]c(CN(C)C(=O)C(C)(C)NC(=O)c2cccs2)n1 | 3.08
Cc1cccc2c1cnn2CCCNC(=O)C(C)C | -2.12
CC(C)N1CC(C(=O)N2CCN(CCn3cccc3)CC2)CC1=O (stereo not drawn) | -4.97
Cc1oc(-c2ccco2)nc1CC(=O)N1CCN(C2CCC2)CC1 | 4.33
CCc1cc(C(=O)N2CCc3c(ncn3CCc3ccccc3)C2)[nH]n1 | -3.64
O=S(=O)(NCc1ccccc1)N1CCN(c2ncccn2)CC1 | 4.7
CN(Cc1ccon1)C(=O)C1CC(=O)N(Cc2ccncc2)C1 (stereo not drawn) | -0.368
Cc1nn(C)c(Cl)c1C1CCCN1C(=O)c1cccc(C#N)c1 (stereo not drawn) | -22
Cc1cc(C)c2[nH]c(C)c(CC(=O)N(C)CCN(C)C)c2c1 | 2.49
CN1CCC(NC(=O)Nc2ccc(Cl)c(F)c2)C1=O (stereo not drawn) | -136
Cc1oc(C(=O)O)cc1S(=O)(=O)Nc1ccccc1F | -2.8
O=C(O)c1cc(-c2ccoc2)cc(S(=O)(=O)NCc2ccccn2)c1 | -47.6
Cc1nc(C(C)(C)NC(=O)Nc2ccccc2)no1 | -1.48

Structure (SMILES) | cytotoxicity at 10 µM [%]
Cc1ncc(CN(C)C(=O)Nc2ccc(CN3CCOC3=O)cc2)s1 | -2.97
COc1cccc(NC(=O)CCCc2nc(C(C)C)no2)c1 | 6.39
COCCN1CCC(CN(CC2CCCO2)C(=O)Cn2cccn2)CC1 (stereo not drawn) | -3.79
CCc1nc(C2CCCN(C(=O)c3ccc(OC)cc3)C2)no1 (stereo not drawn) | -15.6
COc1ccc(CC2CN(C(=O)c3ocnc3C)CCO2)cc1 (stereo not drawn) | 11.4
COc1ccc(-c2nnc(SC(C)C(=O)NC3CC3)[nH]2)c(OC)c1 (stereo not drawn) | 45.3
Cc1cc2c(=O)n(CCSc3ncn[nH]3)cnc2s1 | 8.87
CC(=O)N1CCC(C(=O)NCc2cc[nH]n2)(c2ccccc2)CC1 | -0.037
COc1cc(OC)cc(C(=O)Nc2ncnc3c2CCC3)c1 | -179
CN1CCCC(CNC(=O)N2CCN(Cc3ccon3)CC2)C1 (stereo not drawn) | 15.5
FC(F)(F)c1ccc(-c2cc(NC3CCNCC3)nc3[nH]ccc23)nc1 | -0.608
O=C(c1cccs1)N1CC[C@H](O)[C@@H]1Cc1ccccc1 | -5.99
O=C(NCCCn1ccccc1=O)c1cnc(-c2ccsc2)s1 | 0.956
COCC1CN(c2ccc(C#N)c(Cl)c2)CCO1 (stereo not drawn) | 4.86
CN(C)CCO[C@H]1C[C@@H](O)C12CCN(c1ncccc1Cl)CC2 | 5.37
COCC(=O)N1CCC(c2nccnc2Oc2cccnc2C)CC1 | 6.79
CCc1noc(CS(=O)(=O)Cc2ccccc2Cl)n1 | -6.75
CCCC(=O)N1Cc2ccccc2CC2(CCN(C)C2)C1 (stereo not drawn) | 2.71
Cc1cnc(N(C)Cc2cnc3ccccc3n2)nc1N(C)C | 6.7
Cc1csc(N2CCN(Cc3cccnc3)CC2C)n1 (stereo not drawn) | 11.2
CCc1nc(N2CCC3(CCC(=O)N(Cc4ccncc4)C3)CC2)no1 | 7.1
Cc1ccc(CNC(=O)c2oc3ccccc3c2CN(C)C)n1C | 0.521
CCCC(=O)NCCc1nc2cc(-c3ccc(OC)cc3)ncn2n1 | 5.26

Structure (SMILES) | cytotoxicity at 10 µM [%]
O=C(Cn1c(-c2ccco2)cc2cccnc21)N1CCCC1 | -4.04
CC(=O)N1CCN(CCNS(=O)(=O)c2ccc(F)c(F)c2)CC1 | 8.81
CC(=O)N1CCOC(c2cc(N3CC(O)C3)nc(C)n2)C1 (stereo not drawn) | 3.16
CCn1cc(NC(=O)C2CCC(=O)N2Cc2ccco2)cn1 (stereo not drawn) | -0.607
CC(C)C(=O)N1CCN(C(=O)N(C)C)CC2(CC(=O)N(C)C2)C1 (stereo not drawn) | -21
CN(C)C(=O)c1cccnc1N1CCOC(c2ccc(Cl)cc2)C1 (stereo not drawn) | 9.39
CN1CCN(C(=O)c2ccc3c(c2)[nH]c(=O)n3C2CCCC2)CC1 | -42.2
Cc1cnc(N2Cc3nccn3CC(Cn3ncccc3=O)C2)nc1 (stereo not drawn) | 7.54
Oc1cccc(CNCc2ccc(-n3cncn3)nc2)c1 | 4.01
Cn1cc(NC(=O)N2CCC(CN3CCCC3)CC2)ccc1=O | -11.5
Cc1cnc2c(S(=O)(=O)NCC3CCOC3)cccc2c1 (stereo not drawn) | -6.94
Cn1cnnc1CCC(=O)N1CCCC(OCc2cccnc2)C1 (stereo not drawn) | 2.66
CCn1cnnc1CNC(=O)NCC(O)c1ccc(OC)cc1 (stereo not drawn) | 5.66
O=C(NCCOCC(F)(F)F)c1ccc(-c2ccccc2)[nH]c1=O | -13.9
COc1cccc(-c2ccc(CNC(=O)c3ccc(=O)n(C)c3)cc2)c1 | 22.3
COC(=O)CC(C)(C)CC(=O)N1CCC(C(F)(F)F)CC1 | 14.9
CCOc1ncnc2c1CCN(S(=O)(=O)c1ccccc1)CC2 | -110
CO[C@H]1CN(C(C)C)C[C@@H]1NC(=O)Nc1ccc2oc(C)cc2c1 | 0.0448
Cc1noc(C)c1CCC(=O)N1CCCN(CC(N)=O)CC1 | -12.4
CCC(C)N(Cc1ccncc1)Cc1ccc(-n2cccn2)cc1 (stereo not drawn) | -48.3
COCCN(C/C=C/c1ccccc1)Cc1ccccn1 | 6.82
Cc1nn(C)c(C)c1CNC(=O)CCn1ncc2c(Cl)cccc21 | 8.38
CN1CC[C@H]2OCC[C@@H](C(=O)NCc3ccco3)[C@@H]2C1 | -78

Structure (SMILES) | cytotoxicity at 10 µM [%]
CC(C)Oc1ccccc1C(=O)NCCc1nncn1C | -7.71
CC1N(CC2CC2)C(=O)COC12CCN(Cc1nccs1)CC2 (stereo not drawn) | -8.19
O=C(NCC1CCOC1)N1CCN(c2ncccn2)CC1 (stereo not drawn) | -39.8
O=C(CC1CCc2ccccc21)N1CCC(O)(Cn2ccnc2)CC1 (stereo not drawn) | 5.01
Cc1ccsc1C(O)CNC(=O)Cc1ccc(S(=O)(=O)C(C)C)cc1 (stereo not drawn) | -1.21
Cc1cccc(CN2CCC(NS(C)(=O)=O)CC2)n1 | 9.87
Cc1ncc(CN2CCOC(c3ccc(-c4ccccc4F)cn3)C2)s1 (stereo not drawn) | -35.7
CCC(NCc1nccn1C)c1nc(C(F)(F)F)cs1 (stereo not drawn) | 0.245
O=C1CCC(=O)N1c1nn(Cc2ccccc2Cl)cc1Cl | -6.69
CCc1ccc(S(=O)(=O)NCC2CCN(c3cnccn3)CC2)s1 | 7.69
CCS(=O)(=O)NC(CCSC)C(=O)Nc1cc(F)ccc1C (stereo not drawn) | 6.29
Cc1nc(CN2CCC3(CC2)NC(=O)CC3c2ccncc2)cs1 (stereo not drawn) | 5.79
CN(C)CCN1CCOCC2(C1)CN(Cc1ccsc1)CCO2 (stereo not drawn) | -0.439
O=C(C1=CCCC1)N1CCC[C@]2(C[C@@H](Oc3ncccc3F)CO2)C1 | -15.5
CCC(CC)NC(=O)CN1CCN(C(=O)N(C)C)CC1 | -3.7
Cc1ccc2c(n1)N(C)CCN(CCN1CCCC1)C2 | -8.84
Cc1nc(CN2CCCC(c3cc(C(F)(F)F)[nH]n3)C2)cs1 (stereo not drawn) | -4.95
CCc1nc(C2CCCN2Cc2nccn2CC(F)(F)F)no1 (stereo not drawn) | -17.2
Cc1cnc(CNC2CCc3nc(C(C)C)nn3C2)cn1 (stereo not drawn) | 4.93
CCc1c(C)nn(CC(=O)NC(C(=O)O)c2c(C)n[nH]c2C)c1C (stereo not drawn) | 5.79
CCc1n[nH]c(C2CN(C(=O)c3ccc(NC4CC4)nc3)CCO2)n1 (stereo not drawn) | 5.77
